Screening data (PubChem BioAssay)
PP1 counter: blocks human PP1-alpha phosphatase, a PP5 counter-screen; purified PP1alpha, OMFP fluorescence; inhibition, % at 6.7 µM; 0.9% of 320,000 active; AID 2235;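 active means inhibition above the mean inhibition of all tested compounds plus 3 SD, computed separately for each screening campaign, cut at about 15% in these data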
Target sequence (P62136 whole entry, looked up): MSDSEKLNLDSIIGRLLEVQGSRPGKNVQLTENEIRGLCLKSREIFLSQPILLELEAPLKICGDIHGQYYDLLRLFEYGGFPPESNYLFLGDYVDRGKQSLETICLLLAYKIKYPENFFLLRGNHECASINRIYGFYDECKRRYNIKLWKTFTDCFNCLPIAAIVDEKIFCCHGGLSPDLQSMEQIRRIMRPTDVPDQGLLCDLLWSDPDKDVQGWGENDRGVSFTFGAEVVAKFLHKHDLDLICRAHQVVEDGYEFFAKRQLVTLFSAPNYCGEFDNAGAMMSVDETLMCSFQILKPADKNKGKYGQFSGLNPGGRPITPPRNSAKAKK
Apaf-1 inh: inhibitors of human Apaf-1 apoptosome | inhibition, % at 20 µM | 0.71% of 330,000 active | O14727 | AID 489030 | reconstituted apoptosome caspase-3 activity, DEVD-Rh110 fluorescence; active means inhibition of at least 40% at 20 µM;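 further: plate controls were DMSO wells for no effect and DEVD-CHO caspase inhibitor wells for full effect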
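Assay system: Apoptosome proteins | Medium: pH 7.5 Hepes buffer with CHAPS, BSA, DTT | Also added: Cytochrome c and DEVD-Rh110 substrate | Times: 30 min plus 50 min, RT | Detection: Rhodamine 110 fluorescence at Ex 480/Em 540 nm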
GSTO1 inh: counter-screen for RBBP9 inhibitors: inhibitors of human GSTO1; 1.1% of 300,000 active; P78417; recombinant GSTO1, activity-based probe fluorescence polarization; AID 1974; inhibition, % at 5.96 µM;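 active means inhibition above the campaign mean inhibition plus 3 SD, cut at about 35% in these data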;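 further: 0% = GSTO1-1 with DMSO and 100% = wells lacking GSTO1-1 enzyme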
TDP2 absorb: TDP2 (human) inhibition, absorbance primary screen; O95551; recombinant TDP2, T5PNP hydrolysis, p-nitrophenol absorbance 415 nm; inhibition, % at 12.8 µM; 0.34% of 370,000 active; AID 720702;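 active means inhibition above the mean of all tested compounds plus 3 SD, set per campaign, cut at about 25% in these data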;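 further: 0% = DMSO with enzyme and 100% = buffer with substrate but no TDP2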
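System – recombinant human TDP2 · Quantity – TDP2 enzyme at 120 nM final · Doses – single concentration, 12.8 µM nominal, with 1% DMSO · Incubation – 2 h at 37 °C · Measured by – epi absorbance of p-nitrophenol freed from T5PNP by hydrolysis · Read-out – % inhibition relative to enzyme-containing and enzyme-free wells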
PP5 primary: PP5 (human) phosphatase inhibition; P53041; purified PP5c, OMFP substrate fluorescence; inhibition, % at 6.7 µM; 0.18% of 320,000 active; AID 1987;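 active means inhibition above the campaign's mean inhibition across all tested compounds plus 3 SD, cut at about 9.5% in these data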;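 further: 0% = DMSO only and 100% = 100 µM cantharidin control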
PP1 inh confirm: confirmation of human PP1 phosphatase inhibitors. shares compounds with PP1 counter. purified PP1alpha, OMFP substrate fluorescence. inhibition, % at 6.7 µM. 52% of 1,900 active;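 active means mean PP1 inhibition above a set limit taken from the earlier primary screen, cut at about 15% in these data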
PP5 counter: counter-screen for PP1 inhibitors: human PP5 phosphatase inhibition. shares compounds with PP1 counter. purified PP5c, OMFP fluorescence. inhibition, % at 6.7 µM. 4% of 1,900 active. AID 2360;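 active means mean PP5 inhibition over triplicate wells above about 9.5% taken from the earlier PP1 screen, limit read from the data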
Starred values were filed as active, the others as inactive; nt = not tested or not shown. Shown are actives, neighbours in structure and some others; about 2.1% of the full set was active somewhere.

SMILES | PP1 counter | Apaf-1 inh | GSTO1 inh | TDP2 absorb | PP5 primary | PP1 inh confirm | PP5 counter
O=C(NCCC1CCCCN1S(=O)(=O)c1ccc(Cl)cc1)C(=O)NCc1cccnc1 (centres undefined) | 52.3* | 14.0 | 7.9 | 2.1 | 2.1 | -3.1 | -1.1
Cc1ccc(-n2nc3c(c2NC(=O)/C=C\c2ccc4c(c2)OCO4)CSC3)cc1 | 19.6* | 14.2 | -10.8 | 1.0 | 3.7 | 12.6 | -1.6
CCN(Cc1ccccc1)C(=O)CCCN1C(=O)COc2ccc(C)cc21 | nt | nt | nt | 0.9 | nt | nt | nt
CCOC(=O)c1c(NC(=O)/C=C/C(=O)O)sc(C)c1-c1ccc(C(C)(C)C)cc1 | 18.2* | 30.8 | -43.0 | 0.7 | 1.0 | 18.0* | 0.1
Cc1sc(NC(=O)Cn2[nH]c(=O)c3ccccc3c2=O)nc1-c1ccccc1 | 28.6* | 8.9 | -7.5 | -5.3 | -0.4 | 27.4* | -1.8
CCc1ccc(N=C2NC(=O)/C(=C/c3cc(Br)c(OCC(=O)O)c(OC)c3)S2)cc1 | 30.3* | -99.4 | -35.7 | -6.9 | 0.2 | 21.1* | 2.0
COC(CNC(=O)[C@H](Cc1ccccc1)NC1(C(=O)NC2CCCCC2)CCC1)OC | nt | nt | nt | 7.7 | nt | nt | nt
Cc1ccc(C(NC(=O)C2CCN(Cc3ccc(Oc4ccccc4)cc3)CC2)c2ccccn2)cc1 (centres undefined) | nt | nt | nt | -9.0 | nt | nt | nt
Cc1ccc(NC(=O)Cn2nc(C(=O)Nc3ccc(C)cc3)ccc2=O)cc1 | 21.1* | -4.8 | -14.7 | 2.9 | 0.9 | 21.7* | -2.6
CCCCCCCCn1c2c(c(=N)c3ccccc31)CCC2 | nt | 33.6 | nt | -7.9 | nt | nt | nt
CN1C(=O)c2cc(NC(=O)c3ccccc3)ccc2OC[C@H]2O[C@@H](CC(=O)NCC3CC3)CC[C@@H]21 | nt | nt | nt | 10.9 | nt | nt | nt
O=C1C2C3C=CC(C3)C2C(=O)N1Cc1ccccc1 (centres undefined) | -6.6 | -16.9 | 3.5 | -5.7 | 1.6 | nt | nt
COc1cc2c(c3c1c(=O)c1cccc(F)c1n3C)C=CC(C)(C)O2 | nt | nt | nt | 6.0 | nt | nt | nt
Cc1nnc(N2C(=O)C(O)=C(C(=O)c3ccco3)C2c2cccc3ccccc23)s1 (centres undefined) | 0.2 | -12.3 | 0.8 | 5.0 | -0.2 | nt | nt
C[C@H](c1ccccc1)N1C[C@@H](COCc2ccccc2)Oc2cccc(N3CCCC3)c2S1(=O)=O | nt | nt | nt | 8.4 | nt | nt | nt
CC(=O)C1=C(O)C(=O)N(c2ccc(Br)cc2)C1c1ccc(Cl)cc1 (centres undefined) | 27.8* | 3.3 | -5.8 | 1.6 | -1.6 | 20.6* | -1.3
CCOC(=O)c1sc(N2C(=O)C(O)=C(C(=O)c3ccco3)C2c2cccc([N+](=O)[O-])c2)nc1C (centres undefined) | 38.5* | nt | -54.9 | 3.2 | 1.8 | 45.4* | 5.0
COc1ccc2c(c1)CN1C(=O)N(Cc3ccccc3)S(=O)(=O)CC21 (centres undefined) | nt | nt | nt | -11.8 | nt | nt | nt
O=C(OCC#CCSc1nnc(-c2cccc3ccccc23)o1)C1CC1 | nt | nt | nt | 1.8 | nt | nt | nt
CCc1c(-c2ccccc2)ncn1CCc1ccccc1OC | nt | nt | nt | 7.9 | nt | nt | nt
Cc1noc(C)c1COC(=O)COc1ccc2c(C)cc(=O)oc2c1 | 18.9* | 8.2 | 3.9 | -8.2 | 1.1 | 16.7* | -3.6
CCOC(=O)c1cnc(-n2cc(C)cn2)nc1NCc1ccc2c(c1)OCO2 | 20.8* | 6.4 | -0.6 | -1.3 | 1.9 | 65.5* | 1.6
CCOC(=O)C1CSCCS(=O)(=O)N1Cc1ccccc1C (centres undefined) | nt | nt | nt | 1.0 | nt | nt | nt
NC(=O)CC(NC(=O)Cc1ccc(Br)cc1)c1ccc(N2CCN(c3ccc(F)cc3)CC2)c([N+](=O)[O-])c1 (centres undefined) | 18.3* | 6.4 | 1.4 | 1.8 | 2.9 | 14.9 | 0.4
COc1cnc(-c2ccccn2)nc1Sc1ccc(F)cc1 | 43.0* | 2.7 | 6.4 | -4.9 | 7.3 | 51.0* | 0.4
